Reference: ChEMBL document CHEMBL1125468, “Extraordinarily potent antimalarial compounds: new, structurally simple, easily synthesized, tricyclic 1,2,4-trioxanes” (J Med Chem, 1992)
In brackets after ≈: the same amount, converted by molar mass.

How the values were obtained:
Plasmodium falciparum [1] = experiment: Parasite viability index for Plasmodium falciparum Indochina W2 by [3H]hypoxanthine uptake; format: functional, organism-based
[2] = Potency to inhibit Indochina(W-2) clone relative to artemisinin.; format: functional
How it was run: (§1)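 Ratio of artemisinin IC50 to test-compound IC50, both measured in the same [3H]hypoxanthine microdilution assay against the named clone. Parasites were at 0.5% parasitemia and 1% hematocrit, exposed for 24 h at 37 °C under low oxygen, then labelled for 18–20 h. IC50s came from a four-parameter logistic fit of duplicate wells.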

Plasmodium falciparum [3] = experiment: Inhibition of Plasmodium falciparum D6 (Sierra Leone) by [3H]hypoxanthine uptake; format: functional, organism-based
[4] = Potency to inhibit African Sierra Leone(D-6) clone relative to artemisinin.; format: functional; how it was run: as §1

| SMILES | IC50 (Plasmodium falciparum [1]) | Relative potency [2] | IC50 (Plasmodium falciparum [3]) | Relative potency [4] |
| --- | --- | --- | --- | --- |
| COC(=O)c1ccccc1S(=O)(=O)OCC[C@@H]1CCC[C@@H]2CC[C@]3(C)OO[C@]21[C@@H](OC)O3 | 13.2 ng/mL (≈ 28.1 nM) | 0.1 | 11.3 ng/mL (≈ 24 nM) | 0.3 |
| CO[C@H]1O[C@]2(C)CC[C@H]3CCC[C@@H](CCOC(=O)c4ccc(C(=O)O)cc4)[C@]31OO2 | 15.7 ng/mL (≈ 37.3 nM) | 0.1 | 63.3 ng/mL (≈ 151 nM) | 0.1 |
| CO[C@H]1O[C@]2(C)CC[C@H]3CCC[C@@H](CCOS(=O)(=O)c4cccc5c(N(C)C)cccc45)[C@]31OO2 | 1.2 ng/mL (≈ 2.37 nM) | 1.2 | 16.3 ng/mL (≈ 32.2 nM) | 0.2 |
| CO[C@H]1O[C@]2(C)CC[C@H]3CCC[C@@H](CCOCc4c(C)noc4C)[C@]31OO2 | 0.5 ng/mL (≈ 1.31 nM) | 2.8 | 7.6 ng/mL (≈ 19.9 nM) | 0.5 |
| CO[C@H]1O[C@]2(C)CC[C@H]3CCC[C@@H](CCOC(=O)N(C)C)[C@]31OO2 | 0.8 ng/mL (≈ 2.33 nM) | 1.8 | 2.9 ng/mL (≈ 8.44 nM) | 1.3 |
| COC(=O)c1ccc(C(=O)OCC[C@@H]2CCC[C@@H]3CC[C@]4(C)OO[C@]32[C@@H](OC)O4)cc1 | < 1.2 ng/mL | > 1.2 | > 1.2 ng/mL | > 3.3 |
| CCN(CC)C(=O)c1ccc(C(=O)OCC[C@@H]2CCC[C@@H]3CC[C@]4(C)OO[C@]32[C@@H](OC)O4)cc1 | < 1.4 ng/mL | > 1 | < 1.4 ng/mL | > 2.8 |
| CO[C@H]1O[C@]2(C)CC[C@H]3CCC[C@@H](CCOC(=O)c4ccccc4)[C@]31OO2 | 8.2 ng/mL (≈ 21.8 nM) | 0.2 | 29.5 ng/mL (≈ 78.4 nM) | 0.1 |
| C=CCOCC[C@@H]1CCC[C@@H]2CC[C@]3(C)OO[C@]21[C@@H](OC)O3 | 0.6 ng/mL (≈ 1.92 nM) | 2.3 | 5.5 ng/mL (≈ 17.6 nM) | 0.7 |
| CCN(CC)C(=O)OCC[C@@H]1CCC[C@@H]2CC[C@]3(C)OO[C@]21[C@@H](OC)O3 | < 0.4 ng/mL | > 3.5 | 1.7 ng/mL (≈ 4.58 nM) | 2.3 |
| CO[C@H]1O[C@]2(C)CC[C@H]3CCC[C@@H](CCOC(=O)CNC(=O)OC(C)(C)C)[C@]31OO2 | 2.5 ng/mL (≈ 5.82 nM) | 0.6 | 3.5 ng/mL (≈ 8.15 nM) | 1.1 |
| CCOP(=O)(OCC)OCC[C@@H]1CCC[C@@H]2CC[C@]3(C)OO[C@]21[C@@H](OC)O3 | < 0.9 ng/mL | > 1.6 | 1.1 ng/mL (≈ 2.69 nM) | 3.5 |
| CO[C@H]1O[C@]2(C)CC[C@H]3CCC[C@@H](CCOC(=O)N(c4ccccc4)c4ccccc4)[C@]31OO2 | < 0.2 ng/mL | > 7 | 0.9 ng/mL (≈ 1.92 nM) | 4.3 |
| C[C@@H]1CC[C@H]2[C@@H](C)C(=O)O[C@@H]3O[C@@]4(C)CC[C@@H]1[C@]32OO4 [ARTEMISININ] | 1.4 ng/mL (≈ 4.96 nM) | 1 | 3.9 ng/mL (≈ 13.8 nM) | 1 |
| CO[C@H]1O[C@]2(C)CC[C@H]3CCC[C@@H](CCOS(=O)(=O)c4ccc(C)cc4)[C@]31OO2 | 1.9 ng/mL (≈ 4.45 nM) | 0.7 | 5.6 ng/mL (≈ 13.1 nM) | 0.7 |
| CO[C@H]1O[C@]2(C)CC[C@H]3CCC[C@@H](CCOC(=O)c4ccc(C(=O)OCCN(C)C)cc4)[C@]31OO2 | 3.3 ng/mL (≈ 6.71 nM) | 0.4 | 12.6 ng/mL (≈ 25.6 nM) | 0.3 |
| CO[C@H]1O[C@]2(C)CC[C@H]3CCC[C@@H](CCOCc4ccccc4)[C@]31OO2 | 0.4 ng/mL (≈ 1.1 nM) | 3.5 | 5.4 ng/mL (≈ 14.9 nM) | 0.7 |
| COCC[C@@H]1CCC[C@@H]2CC[C@]3(C)OO[C@]21[C@@H](OC)O3 | 3.7 ng/mL (≈ 12.9 nM) | 0.4 | 10.7 ng/mL (≈ 37.4 nM) | 0.4 |
